Measurements of several laboratories.
Protocols differ between the studies behind these lines.
Organism: Human immunodeficiency virus 1
Effect on: viral replication

Structure (SMILES)	assay	test system	conditions	quantity	value
CCOC(=O)c1cccc(Cn2ccc3ccc(-c4ccc5ccn(Cc6cccc(C(=O)O)c6)c5c4)cc32)c1	inhibitor	MAGI, BAL	–	IC90	28.9 µM
CC(C)C[C@H](NC(=O)[C@@H](NC(=O)[C@@H]1CCCN1C(=O)[C@@H](NC(=O)[C@H](CO)NC(=O)[C@@H](NC(=O)[C@H](CCC(N)=O)NC(=O)[C@@H]1CCCN1C(=O)[C@@H](NC(=O)[C@H](CCCCN)NC(=O)[C@H](CCCCN)NC(=O)[C@@H](NC(=O)[C@H](Cc1ccc(O)cc1)NC(=O)[C@H](CCCNC(=N)N)NC(=O)[C@@H](NC(=O)[C@@H](N)CC(C)C)C(C)C)[C@@H](C)O)C(C)C)C(C)C)[C@@H](C)O)[C@@H](C)O)C(=O)O	inhibitor	TZM-bl	–	IC50	> 10 µM
CC(C)(C)NC(=O)[C@@H]1C[C@@H]2CCCC[C@@H]2CN1C[C@@H](O)[C@H](Cc1ccccc1)NC(=O)[C@H](CC(N)=O)NC(=O)c1ccc2ccccc2n1	–	MT2	–	IC50	0.019 µM
O=c1oc2c(O)c(O)cc3c(=O)oc4c(O)c(O)cc1c4c23	inhibitor	CEM-GFP	8 days	IC50	73 µg/mL
C[C@@H](O[C@H]1OCCN(Cc2n[nH]c(=O)[nH]2)[C@H]1c1ccc(F)cc1)c1cc(C(F)(F)F)cc(C(F)(F)F)c1	inhibitor, ELISA	human PBMC, NL43	7 days	IC50	5.7 µM
O=c1cc(-c2ccccc2)oc2cc(O)cc(O)c12	inhibitor	human PBMC	6 days	EC50	9.2 µM
COC(=O)c1cccc(Cn2ccc3ccc(-c4ccc5ccn(Cc6cccc(C(=O)O)c6)c5c4)cc32)c1	inhibitor	MAGI, BAL	–	IC90	38.4 µM
Cc1cn([C@H]2C[C@H](N=[N+]=[N-])[C@@H](CO)O2)c(=O)[nH]c1=O	inhibitor, luciferase	TZM-bl	48 h	IC50	0.043 µg/mL
Cc1cn([C@H]2C[C@H](N=[N+]=[N-])[C@@H](CO)O2)c(=O)[nH]c1=O	inhibitor, ELISA	human PBMC, NL43	7 days	IC50	0.005 µM
COc1cc(F)ccc1-c1ncnc(Nc2cccc(C[S@](C)(=N)=O)c2)n1	inhibitor	human PBMC	6 days	EC50	3.4 µM
O=C(O)c1cc(O)c(O)c(O)c1	inhibitor	CEM-GFP	8 days	IC50	0.19 µg/mL
C[N+](C)(C)CCCn1c(=O)c2cc(Br)c3c(=O)n(CCC[N+](C)(C)C)c(=O)c4c5[nH]c6ccccc6[nH]c5c(c1=O)c2c34	–	TZM-bl, NL43	48 h	IC50	> 5 µM
C/C(=C\C(=O)OCCCCCCCCC(=O)O)C[C@@H]1OC[C@H](C[C@@H]2O[C@H]2[C@@H](C)[C@H](C)O)[C@@H](O)[C@H]1O	inhibitor	TZM-bl	–	EC50	> 100 µM
O=C1C[C@@H](c2ccc(O)cc2)Oc2cc(O)cc(O)c21	inhibitor	human PBMC	6 days	EC50	> 30 µM
OCc1cc(C(O)CNCCCCCCOCCCCc2ccccc2)ccc1O (stereo not shown)	inhibitor	TZM-bl	–	EC50	20 µM
O=C(O)c1cc(F)cc(Cn2ccc3ccc(-c4ccc5ccn(Cc6cccc(OC(F)(F)F)c6)c5c4)cc32)c1	inhibitor	BAL	–	IC50	1.4 µM
